Test results reported in ChEMBL document CHEMBL4406810, “Modifications on the Amino-3,5-dicyanopyridine Core To Obtain Multifaceted Adenosine Receptor Ligands with Antineuropathic Activity” (J Med Chem, 2019).
Calls of active or inactive are those of the source. The calls are words filed in the database; no cut-off is given here.

Key:
[1] = target: T1, Adenosine receptor A2b (Homo sapiens, UniProt P29275); assay: Agonist activity at human A2B expressed in CHO cells assessed as stimulation of cAMP production by alphascreen assay; type: functional, cell-based
T1 sequence (P29275 whole entry): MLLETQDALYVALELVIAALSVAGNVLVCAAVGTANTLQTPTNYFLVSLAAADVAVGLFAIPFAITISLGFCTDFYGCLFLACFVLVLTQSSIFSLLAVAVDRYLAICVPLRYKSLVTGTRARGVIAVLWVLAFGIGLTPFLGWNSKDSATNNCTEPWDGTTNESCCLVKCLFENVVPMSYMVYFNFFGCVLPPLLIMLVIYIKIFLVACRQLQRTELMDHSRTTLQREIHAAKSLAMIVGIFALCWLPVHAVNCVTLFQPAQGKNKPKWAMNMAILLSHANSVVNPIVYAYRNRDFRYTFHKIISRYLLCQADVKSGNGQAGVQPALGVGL
Method in brief: (§1)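 Compounds tested alone at final 1 nM to 1 µM. cAMP measured by AlphaScreen. Efficacy taken at 1 µM relative to NECA 1 µM (=100%). Four independent experiments in triplicate.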

[2] = target: T2, Adenosine receptor A2a (Homo sapiens, UniProt P29274); assay: Displacement of [3H]ZM241385 from human A2AR expressed in CHO cell membranes at 1 uM measured after 60 mins by scintillation counting method relative to control
T2 sequence (P29274 whole entry): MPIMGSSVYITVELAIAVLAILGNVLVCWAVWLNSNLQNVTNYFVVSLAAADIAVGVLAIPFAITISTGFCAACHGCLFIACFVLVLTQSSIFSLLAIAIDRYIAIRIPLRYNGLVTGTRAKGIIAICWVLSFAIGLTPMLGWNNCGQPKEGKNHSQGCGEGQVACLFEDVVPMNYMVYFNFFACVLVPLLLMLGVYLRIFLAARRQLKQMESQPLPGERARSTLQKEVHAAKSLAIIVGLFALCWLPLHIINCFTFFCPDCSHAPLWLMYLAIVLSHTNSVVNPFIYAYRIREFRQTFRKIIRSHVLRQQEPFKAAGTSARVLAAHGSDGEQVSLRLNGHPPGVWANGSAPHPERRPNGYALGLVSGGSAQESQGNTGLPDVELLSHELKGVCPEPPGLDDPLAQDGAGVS
Method in brief: (§2)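 Nonspecific binding defined with 1 µM ZM241385. Filtered on GF/B, scintillation counted. Ki by Cheng–Prusoff. Percent inhibition at 1 µM. Four experiments in triplicate.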

[3] = target: T3, Adenosine receptor A1 (Homo sapiens, UniProt P30542); assay: Displacement of [3H]DPCPX from human A1AR expressed in CHO cell membranes measured after 90 mins by scintillation counting method
T3 sequence (P30542 whole entry): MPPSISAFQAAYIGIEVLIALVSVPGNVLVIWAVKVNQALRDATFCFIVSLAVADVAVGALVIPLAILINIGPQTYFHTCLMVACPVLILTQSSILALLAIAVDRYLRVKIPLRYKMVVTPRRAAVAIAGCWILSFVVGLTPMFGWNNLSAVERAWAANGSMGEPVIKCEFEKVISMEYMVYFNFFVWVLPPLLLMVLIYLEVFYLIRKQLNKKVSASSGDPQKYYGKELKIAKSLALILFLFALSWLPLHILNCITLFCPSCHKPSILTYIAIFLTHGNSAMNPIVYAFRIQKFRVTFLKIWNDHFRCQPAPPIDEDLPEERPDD
Method in brief: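 Nonspecific binding with 1 µM DPCPX. GF/B filtration and scintillation counting. Ki by Cheng–Prusoff. Inhibition % at 1 µM. Four experiments in triplicate.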

[4] = target: T4, Adenosine receptor A2b (Homo sapiens) (UniProt P29275); assay: Agonist activity at human A2B expressed in CHO cells assessed as stimulation of cAMP production at 1 uM by alphascreen assay relative to NECA; type: functional, cell-based; method in brief: as §1
T4 sequence (whole entry): T1 sequence (P29275 whole entry)

[5] = target: T5, Adenosine receptor A3 (Homo sapiens) (UniProt P0DMS8); assay: Displacement of [125I]ABMECA from human A3R expressed in CHO cell membranes at 1 uM measured after 120 mins by scintillation counting method relative to control
T5 sequence (whole entry): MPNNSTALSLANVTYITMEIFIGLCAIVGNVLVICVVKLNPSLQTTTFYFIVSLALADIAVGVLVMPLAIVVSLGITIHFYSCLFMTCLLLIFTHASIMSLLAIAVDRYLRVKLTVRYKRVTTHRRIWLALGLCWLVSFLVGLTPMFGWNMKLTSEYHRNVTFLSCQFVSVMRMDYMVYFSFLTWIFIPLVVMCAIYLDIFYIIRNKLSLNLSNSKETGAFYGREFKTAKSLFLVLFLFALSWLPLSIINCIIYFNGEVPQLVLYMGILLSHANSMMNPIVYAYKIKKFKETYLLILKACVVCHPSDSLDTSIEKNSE
Method in brief: (§3)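 Nonspecific binding with 1 µM AB-MECA. GF/B filtration and counting. Ki via Cheng–Prusoff. Percent inhibition at 1 µM. Four experiments in triplicate.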

[6] = test system: CHO; assay: Effect on cAMP level in wild-type CHO cells at 0.001 to 1 uM by alphascreen assay; type: functional, cell-based; conditions: Cricetulus griseus
Method in brief: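 Compounds at 1 nM to 1 µM final concentrations. cAMP quantified with AlphaScreen kit. Four independent experiments, each in triplicate.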

[7] = target: T2, Adenosine receptor A2a; assay: Displacement of [3H]ZM241385 from human A2AR expressed in CHO cell membranes measured after 60 mins by scintillation counting method; method in brief: as §2
[8] = target: T3, Adenosine receptor A1; assay: Inverse agonist activity at human A1AR expressed in CHO cells assessed as increase in forskolin-stimulated cAMP production by alphascreen assay; type: functional, cell-based
Method in brief: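 Compounds at 1 nM to 1 µM. cAMP rise measured by AlphaScreen. EC50 from sigmoid fit. Four independent experiments in triplicate.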

[9] = target: T6, Adenosine receptor A1 (Homo sapiens) (UniProt P30542); assay: Inverse agonist activity at human A1AR expressed in CHO cells assessed as increase in forskolin-stimulated cAMP production by alphascreen assay relative to DPCPX; type: functional, cell-based
T6 sequence (whole entry): T3 sequence (P30542 whole entry)
Method in brief: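 Compounds at 1 nM to 1 µM. cAMP rise measured by AlphaScreen. EC50 from sigmoid fit. […] Four independent experiments in triplicate.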

[10] = target: T7, Adenosine receptor A3 (Homo sapiens, UniProt P0DMS8); assay: Displacement of [125I]ABMECA from human A3R expressed in CHO cell membranes measured after 120 mins by scintillation counting method; method in brief: as §3
T7 sequence (P0DMS8 whole entry): T5 sequence (whole entry)

[11] = target: T4, Adenosine receptor A2b (Homo sapiens); assay: Antagonist activity at human A2BR expressed in CHO cells assessed as inhibition of NECA-stimulated cAMP production at 1 uM by alphascreen assay relative to control; type: functional, cell-based
Method in brief: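 Compounds added at 1 nM to 1 µM final, with percent inhibition read at 1 µM. AlphaScreen cAMP read-out. IC50 by sigmoid non-linear regression. Four independent experiments in triplicate.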

Compound	EC50 [1]	inhibition [2]	Ki [3]	Efficacy [4]	inhibition [5]	Activity [6]	Ki [7]	EC50 [8]	Emax [9]	Ki [10]	inhibition [11]
N#Cc1c(N)nc(OCCO)c(C#N)c1-c1ccco1	> 1000 nM	25%	632 nM	11%	3%	inactive					
N#Cc1cccc(CSc2nc(N)c(C#N)c(-c3ccco3)c2C#N)c1	> 1000 nM		1.02 nM	7%		inactive	93 nM	4.82 nM	100%	668 nM	
N#Cc1c(N)nc(SCCO)c(C#N)c1-c1cccnc1	> 1000 nM	7%	35 nM	18%	22%	inactive		94 nM	75%		
N#Cc1c(N)nc(SCCO)c(C#N)c1-c1ccsc1	> 1000 nM	9%	60 nM	8%	33%	inactive		142 nM	62%		
N#CCSc1nc(N)c(C#N)c(-c2ccco2)c1C#N	> 1000 nM		93 nM	1%		inactive	887 nM			582 nM	
COC(=O)CSc1nc(N)c(C#N)c(-c2ccco2)c1C#N	> 1000 nM	17%	108 nM	4%	25%	inactive					
N#Cc1c(NC2CCCC2)nc(SCCO)c(C#N)c1-c1ccco1	> 1000 nM	8%	742 nM	1%		inactive				780 nM	
N#Cc1c(N)nc(SCc2ccccn2)c(C#N)c1-c1ccco1	> 1000 nM		2.71 nM	9%		inactive	108 nM	3.41 nM	30%	134 nM	
N#Cc1c(N)nc(NCCO)c(C#N)c1-c1cccs1	> 1000 nM	33%	324 nM	1%	29%	inactive					4%
N#Cc1c(N)nc(SCCO)c(C#N)c1-c1cccs1	885 nM	1%	52 nM	69%		inactive		107 nM	74%	554 nM	
N#Cc1c(N)nc(SCC(=O)c2ccccc2)c(C#N)c1-c1ccco1	> 1000 nM		23 nM	1%	26%	inactive	224 nM	57 nM	29%		
N#Cc1c(N)nc(SCC(=O)OCc2ccccc2)c(C#N)c1-c1ccco1	> 1000 nM	8%	86 nM	10%	1%	inactive		192 nM	53%		
COC(=O)c1cccc(CSc2nc(N)c(C#N)c(-c3cccs3)c2C#N)c1	982 nM		2.72 nM	62%	15%	inactive	693 nM	3.85 nM	56%		
COC(=O)c1cccc(CSc2nc(N)c(C#N)c(-c3ccoc3)c2C#N)c1	> 1000 nM		2.11 nM	7%	1%	inactive	96 nM	4.35 nM	51%		
N#Cc1c(N)nc(SCC(N)=O)c(C#N)c1-c1ccco1	> 1000 nM	21%	175 nM	17%		inactive				177 nM	
CC(=O)Nc1nc(SCCO)c(C#N)c(-c2ccco2)c1C#N	> 1000 nM	11%	243 nM	3%		inactive				211 nM	
COC(=O)c1cccc(CSc2nc(N)c(C#N)c(-c3cccnc3)c2C#N)c1	> 1000 nM		1.18 nM	15%	8%	inactive	636 nM	6.26 nM	72%		
COC(=O)c1ccc(CSc2nc(N)c(C#N)c(-c3ccco3)c2C#N)o1	> 1000 nM	1%	82 nM	7%	11%	inactive		185 nM	24%		
CCCn1c(=O)c2[nH]c(C3CCCC3)nc2n(CCC)c1=O				1%							
